Reference: ChEMBL document CHEMBL1153240, “Microwave assisted synthesis and in vitro cytotoxicities of substituted (Z)-2-amino-5-(1-benzyl-1H-indol-3-yl)methylene-1-methyl-1H-imidazol-4(5H)-ones against human tumor cell lines” (2010)

Experiments:
Assay type in all cases: functional
OVCAR-5 = experiment: Cytotoxicity against human OVCAR5 cells
In short: (§1)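 NCI 60-cell-line panel, five-dose response study. Effect is plotted against log10 drug concentration for each cell line. GI50 is the molar concentration giving a 50% reduction in net protein increase relative to control cells. LC50 is the concentration lethal to 50% of cells.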

DU-145 = experiment: Cytotoxicity against human DU145 cells; in short: as §1
SNB-19 = experiment: Cytotoxicity against human SNB19 cells; in short: as §1
BT-549 = experiment: Cytotoxicity against human BT549 cells; in short: as §1
SW-620 = experiment: Cytotoxicity against human SW620 cells
In short: (§2)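 NCI 60 human tumor cell line panel, five-dose dose-response study. Cytotoxic effect was plotted against log10 drug concentration for each cell line. GI50 is the molar concentration giving 50% reduction in net protein increase versus control cells. LC50 is the concentration lethal to 50% of cells.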

HOP-62 = experiment: Cytotoxicity against human HOP62 cells; in short: as §1
HOP-92 = experiment: Cytotoxicity against human HOP92 cells; in short: as §1
RXF 393 = experiment: Cytotoxicity against human RXF393 cells; in short: as §1
SK-MEL-28 = experiment: Cytotoxicity against human SK-MEL-28 cells; in short: as §1
MDA-MB-231 = experiment: Cytotoxicity against human MDA-MB-231 cells; in short: as §1
MDA-MB-435 = experiment: Cytotoxicity against human MDA-MB-435 cells
In short: (§3)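 NCI 60-cell-line panel, five-concentration dose-response. Cytotoxic effect was plotted against log10 drug concentration for each line. GI50 is the molar concentration giving a 50% reduction in net protein increase relative to control cells. LC50 is the concentration lethal to 50% of cells. Both were read from the curves.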

SF-539 = experiment: Cytotoxicity against human SF539 cells; in short: as §1
COLO 205 = experiment: Cytotoxicity against human COLO205 cells; in short: as §3
SN12C = experiment: Cytotoxicity against human SN12C cells; in short: as §1
HT-29 = experiment: Cytotoxicity against human HT-29 cells; in short: as §3
HCT-15 = experiment: Cytotoxicity against human HCT15 cells; in short: as §1
T47D = experiment: Cytotoxicity against human T47D cells; in short: as §2
OVCAR-8 = experiment: Cytotoxicity against human OVCAR8 cells; in short: as §1
ACHN = experiment: Cytotoxicity against human ACHN cells; in short: as §1
MDA-MB-468 = experiment: Cytotoxicity against human MDA-MB-468 cells; in short: as §1
SR = experiment: Cytotoxicity against human SR cells; in short: as §1
NCI-H226 = experiment: Cytotoxicity against human NCI-H226 cells; in short: as §1
HCC 2998 = experiment: Cytotoxicity against human HCC2998 cells; in short: as §1
SK-OV-3 = experiment: Cytotoxicity against human SKOV3 cells; in short: as §1
HCT-116 = experiment: Cytotoxicity against human HCT116 cells; in short: as §1
SK-MEL-2 = experiment: Cytotoxicity against human SK-MEL-2 cells; in short: as §1
IGROV-1 = experiment: Cytotoxicity against human IGROV1 cells; in short: as §1
PC-3 = experiment: Cytotoxicity against human PC3 cells; in short: as §1
HL-60 = experiment: Cytotoxicity against human HL60 cells; in short: as §1
A549 = experiment: Cytotoxicity against human A549 cells; in short: as §1
SK-MEL-5 = experiment: Cytotoxicity against human SK-MEL-5 cells; in short: as §1
U-251 = experiment: Cytotoxicity against human U251 cells; in short: as §2
CCRF-CEM = experiment: Cytotoxicity against human CCRF-CEM cells; in short: as §1
K562 = experiment: Cytotoxicity against human K562 cells; in short: as §1
UO-31 = experiment: Cytotoxicity against human UO31 cells; in short: as §2
NCI-H522 = experiment: Cytotoxicity against human NCI-H522 cells; in short: as §1
NCI-H322M = experiment: Cytotoxicity against human NCI-H322M cells; in short: as §1
EKVX = experiment: Cytotoxicity against human EKVX cells; in short: as §1
786-0 = experiment: Cytotoxicity against human 786-0 cells; in short: as §1
SNB-75 = experiment: Cytotoxicity against human SNB75 cells; in short: as §1
NCI/ADR-RES = experiment: Cytotoxicity against human NCI/ADR-RES cells; in short: as §1
M14 = experiment: Cytotoxicity against human M14 cells; in short: as §1
[1] = Cytotoxicity against human […] cells; in short: as §1
OVCAR-4 = experiment: Cytotoxicity against human OVCAR4 cells; in short: as §1
MOLT-4 = experiment: Cytotoxicity against human MOLT4 cells; in short: as §1
Malme-3M = experiment: Cytotoxicity against human MALME-3M cells; in short: as §1
[2] = Cytotoxicity against human Hs 578T cells; in short: as §1
NCI-H23 = experiment: Cytotoxicity against human NCI-H23 cells; in short: as §1
TK-10 = experiment: Cytotoxicity against human TK10 cells; in short: as §2
NCI-H460 = experiment: Cytotoxicity against human NCI-H460 cells; in short: as §1
MCF7 = experiment: Cytotoxicity against human MCF7 cells; in short: as §1
CAKI-1 = experiment: Cytotoxicity against human Caki1 cells; in short: as §1
SF-268 = experiment: Cytotoxicity against human SF268 cells; in short: as §1
OVCAR-3 = experiment: Cytotoxicity against human OVCAR-3 cells; in short: as §1
LOX IMVI = experiment: Cytotoxicity against human LOXIMVI cells; in short: as §1
A498 = experiment: Cytotoxicity against human A498 cells; in short: as §1
SF-295 = experiment: Cytotoxicity against human SF295 cells; in short: as §1
KM12 = experiment: Cytotoxicity against human KM12 cells; in short: as §1
UACC-257 = experiment: Cytotoxicity against human UACC257 cells; in short: as §2
[3] = read-out: LC50 (the source's name)

For CN1C(N)=NC(=O)/C1=C/c1cn(Cc2ccccc2Br)c2ccccc12, the GI50 (OVCAR-5) was 2.12 µM, the CC50 (OVCAR-5; [3]) was 29 µM and the GI50 (DU-145) was 82.1 µM. For the same compound, the CC50 (DU-145; [3]) was 68.8 µM, the GI50 (SNB-19) was 4.5 µM and the CC50 (SNB-19; [3]) was 43.8 µM. The GI50 (BT-549) was 2.05 µM, the CC50 (BT-549; [3]) was greater than 100 µM and the GI50 (SW-620) was 3.68 µM. It also gave a CC50 (SW-620; [3]) of 43.3 µM, a GI50 (HOP-62) of 8.78 µM and a CC50 (HOP-62; [3]) of 51.2 µM. It also gave a GI50 (HOP-92) of 2.98 µM, a CC50 (HOP-92; [3]) of 44.5 µM and a GI50 (RXF 393) of 2.77 µM. The CC50 (RXF 393; [3]) was 53.7 µM, the GI50 (SK-MEL-28) was 4.14 µM and the CC50 (SK-MEL-28; [3]) was 38.4 µM. The GI50 (MDA-MB-231) was 4.07 µM, the LC50 (MDA-MB-231) was 46.7 µM and the GI50 (MDA-MB-435) was 4.97 µM. For the same compound, the CC50 (MDA-MB-435; [3]) was 68.6 µM, the GI50 (SF-539) was 1.73 µM and the CC50 (SF-539; [3]) was 6.94 µM. The GI50 (COLO 205) was 2.21 µM, the CC50 (COLO 205; [3]) was 12.3 µM and the GI50 (SN12C) was 6.07 µM. For the same compound, the CC50 (SN12C; [3]) was 76.3 µM, the GI50 (HT-29) was 2.18 µM and the CC50 (HT-29; [3]) was 6.94 µM. It also gave a GI50 (HCT-15) of 19.8 µM, a CC50 (HCT-15; [3]) greater than 100 µM and a GI50 (T47D) of 1.68 µM. For the same compound, the CC50 (T47D; [3]) was 13.1 µM, the GI50 (OVCAR-8) was 10.1 µM and the CC50 (OVCAR-8; [3]) was greater than 100 µM. For the same compound, the GI50 (ACHN) was 11.8 µM, the CC50 (ACHN; [3]) was 59 µM and the GI50 (MDA-MB-468) was 1.69 µM. The LC50 (MDA-MB-468) was 6.9 µM, the GI50 (SR) was 1.96 µM and the CC50 (SR; [3]) was 72.7 µM. The GI50 (NCI-H226) was 1.37 µM, the LC50 (NCI-H226) was 69.9 µM and the GI50 (HCC 2998) was 6.95 µM. The CC50 (HCC 2998; [3]) was 47.2 µM, the GI50 (SK-OV-3) was 11.9 µM and the CC50 (SK-OV-3; [3]) was 49.9 µM. For the same compound, the GI50 (HCT-116) was 2.42 µM, the CC50 (HCT-116; [3]) was 30.9 µM and the GI50 (SK-MEL-2) was 5.73 µM. It also gave a CC50 (SK-MEL-2; [3]) greater than 100 µM, a GI50 (IGROV-1) of 20 µM and a CC50 (IGROV-1; [3]) greater than 100 µM. It also gave a GI50 (PC-3) of 10.4 µM, a CC50 (PC-3; [3]) of 48.1 µM and a GI50 (HL-60) of 1.85 µM. For the same compound, the LC50 (HL-60) was 21 µM, the GI50 (A549) was 28.7 µM and the CC50 (A549; [3]) was greater than 100 µM. For the same compound, the GI50 (SK-MEL-5) was 3.38 µM, the LC50 (SK-MEL-5) was 42.3 µM and the GI50 (U-251) was 3.01 µM. For the same compound, the CC50 (U-251; [3]) was 66.2 µM, the GI50 (CCRF-CEM) was 2.54 µM and the CC50 (CCRF-CEM; [3]) was 36.2 µM. For the same compound, the GI50 (K562) was 2.45 µM, the CC50 (K562; [3]) was 77.4 µM and the GI50 (UO-31) was 7.95 µM. For the same compound, the CC50 (UO-31; [3]) was greater than 100 µM, the GI50 (NCI-H522) was 5.38 µM and the LC50 (NCI-H522) was greater than 100 µM. The GI50 (NCI-H322M) was 11 µM, the CC50 (NCI-H322M; [3]) was greater than 100 µM and the GI50 (EKVX) was 58.1 µM. It also gave a CC50 (EKVX; [3]) greater than 100 µM, a GI50 (786-0) of 6.15 µM and an LC50 (786-0) of 46.2 µM. It also gave a GI50 (SNB-75) of 1.58 µM, an LC50 (concentration lethal to 50% of cells) (SNB-75) of 18.6 µM and a GI50 (NCI/ADR-RES) greater than 100 µM. For the same compound, the CC50 (NCI/ADR-RES; [3]) was greater than 100 µM, the GI50 (M14) was 4.46 µM and the LC50 (M14) was 47.8 µM. It also gave a GI50 [1] of 1.19 µM, an LC50 (concentration lethal to 50% of cells) [1] of 65.9 µM and a GI50 (OVCAR-4) of 2.41 µM. For the same compound, the CC50 (OVCAR-4; [3]) was 25.2 µM, the GI50 (MOLT-4) was 4.57 µM and the CC50 (MOLT-4; [3]) was greater than 100 µM. For the same compound, the GI50 (Malme-3M) was 3.3 µM, the CC50 (Malme-3M; [3]) was 73.8 µM and the GI50 [2] was 3.97 µM. The LC50 [2] was greater than 100 µM, the GI50 (NCI-H23) was 8.07 µM and the LC50 (concentration lethal to 50% of cells) (NCI-H23) was 54.8 µM. For the same compound, the GI50 (TK-10) was 6.84 µM, the CC50 (TK-10; [3]) was greater than 100 µM and the GI50 (NCI-H460) was 3.95 µM. It also gave a CC50 (NCI-H460; [3]) of 56.8 µM, a GI50 (MCF7) of 2.25 µM and a CC50 (MCF7; [3]) of 48.1 µM. It also gave a GI50 (CAKI-1) of 68.1 µM, a CC50 (CAKI-1; [3]) greater than 100 µM and a GI50 (SF-268) of 5.38 µM. The CC50 (SF-268; [3]) was 59.8 µM, the GI50 (OVCAR-3) was 1.95 µM and the CC50 (OVCAR-3; [3]) was 7.35 µM. The GI50 (LOX IMVI) was 1.97 µM, the LC50 (LOX IMVI) was 9.37 µM and the GI50 (A498) was 13.9 µM. For the same compound, the CC50 (A498; [3]) was 53.1 µM, the GI50 (SF-295) was 4.96 µM and the CC50 (SF-295; [3]) was greater than 100 µM. The GI50 (KM12) was 5.71 µM, the CC50 (KM12; [3]) was 50.8 µM and the GI50 (UACC-257) was 12.9 µM. The LC50 (UACC-257) was 66.9 µM.
